The source made the active and inactive calls. The rule behind the calls is not given here.
Columns and labels:
[1] = Clearance in Beagle dog at 1 mg/kg, iv by LC-MS/MS analysis; format: ADME, organism-based, Canis lupus familiaris; settings: in vivo
[2] = Fraction unbound in rat plasma at 1 uM by equilibrium dialysis; format: ADME, cell-free
Outline: (§1)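 Rapid equilibrium dialysis of fresh rat, dog or human plasma at a compound concentration of 1.0 µM. Unbound fraction reported as a percentage.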

[3] = AUC (0 to 24 hrs) in Wistar rat at 1 mg/kg, iv by LC-MS/MS analysis; format: ADME, organism-based; design: time < 24 hr, dose 1 mg/kg, route intravenous; settings: Wistar, in vivo
Outline: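 Fasted male Wistar rats; compound in water for injection, given i.v. (2 mL/kg) or p.o. (10 mL/kg). Plasma exposure measured as AUC0-24hr.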

Cytochrome P450 2C9 = Cytochrome P450 2C9 (Homo sapiens, UniProt P11712); test: Inhibition of CYP2C9 (unknown origin); format: ADME
[4] = Mutagenicity in Salmonella typhimurium TA98 in absence of metabolic activation by Ames test; format: toxicity; settings: salmonella enterica subsp. enterica serovar typhimurium
[5] = Solubility in water; format: physicochemical
[6] = Mutagenicity in Salmonella typhimurium TA100 in presence of metabolic activation by Ames test; format: toxicity; settings: salmonella enterica subsp. enterica serovar typhimurium
Outline: (§2)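 Reverse-mutation test in Salmonella typhimurium TA1537, TA1535, TA98 and TA100 and in E. coli WP2 uvrA, run with and without metabolic activation.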

[7] = Mutagenicity in Salmonella typhimurium TA1537 in presence of metabolic activation by Ames test; format: toxicity; settings: salmonella enterica subsp. enterica serovar typhimurium
Rattus norvegicus [8] = test: In vivo receptor occupancy at histamine 3 receptor in Wistar rat frontal cortex at 1 to 3 mg/kg, po after measured after 4 to 6 hrs by LC-MS/MS analysis relative to control; format: functional
[9] = Mutagenicity in Escherichia coli WP2 in absence of metabolic activation by Ames test; format: toxicity; outline: as §2
[10] = Toxicity in Wistar rat up to 100 mg/kg, po by Irwin's test; format: organism-based; settings: in vivo
Outline: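 CNS safety was screened with a modified Irwin's test at oral doses up to 100 mg/kg.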

[11] = Fraction unbound in human plasma at 1 uM by equilibrium dialysis; format: ADME, cell-free; outline: as §1
CHO-K1 [12] = test: Cytotoxicity in CHOK1 cells up to 300 uM incubated for 24 hrs by MTT assay; format: cell-based, Cricetulus griseus; settings: chinese hamster, cho-k1, 24 h
[13] = Metabolic stability in rat hepatocytes after 30 mins by LC-MS/MS analysis; format: ADME, cell-based, Hepatocyte; settings: read-out: Stability
[14] = Metabolic stability in monkey liver microsomes in presence of NADPH after 30 mins by LC-MS/MS analysis; format: ADME, Macaca mulatta, Microsome; settings: rhesus monkey, read-out: Stability
Rattus norvegicus [15] = test: Induction of wake promoting activity in orexin-B-saporin lesioned Wistar rat assessed as increase in wake time at 10 to 30 mg/kg, po dosed 15 mins before start of dark phase; format: functional, organism-based
Outline: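 Rats carried epidural frontal-cortex EEG screws, nuchal EMG leads, and bilateral lateral hypothalamic orexin-B-saporin (490 ng/0.8 µl). After at least 3 weeks' recovery, they were dosed 15 min before lights-off in a crossover design with a 1-week washout. Wake, NREM and REM time was totalled over 3 h. DREM was scored as REM after ≥60 s wake. Dunnett's test was used.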

[16] = Toxicity in dog assessed as effect on blood pressure at 10 to 25 mg/kg, po; format: organism-based, Canis lupus familiaris; settings: in vivo
Outline: (§3)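 Male dogs received oral doses of 10, 18 and 25 mg/kg. Body weight, body temperature, blood pressure, heart rate and ECG were monitored.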

Rattus norvegicus [17] = test: In vivo receptor occupancy at histamine 3 receptor in po dosed Wistar rat frontal cortex after 1 to 24 hrs by LC-MS/MS analysis; format: functional
[18] = Toxicity in dog assessed as effect on body weight at 10 to 25 mg/kg, po; format: organism-based, Canis lupus familiaris; settings: in vivo; outline: as §3
[19] = Respiratory toxicity in Wistar rat up to 90 mg/kg, po; format: organism-based; settings: in vivo
Outline: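 Respiratory safety was evaluated in rats given single oral doses of 10, 30 and 90 mg/kg.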

[20] = Partition coefficient, log P of the compound; format: physicochemical; settings: octanol/water
Rattus norvegicus [21] = test: Effect on accumbal dopamine levels in Wistar rat at 100 mg/kg, po by microdialysis; format: ADME, organism-based; settings: in vivo
Bone marrow cell = test: Clastogenic activity in micronucleus of mouse bone marrow cells; format: toxicity, cell-based
[22] = Toxicity in Wistar rat assessed as effect on latency to fall at 30 to 100 mg/kg, po by rotarod test; format: organism-based; settings: in vivo
Outline: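 Motor coordination was assessed on the rotarod as latency to fall after oral doses of 30 and 100 mg/kg.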

PBL = test: Clastogenic activity in human peripheral blood lymphocytes by chromosomal aberration test; format: toxicity, cell-based
[23] = Volume of distribution at steady state in Wistar rat at 3 mg/kg, po or 1 mg/kg, iv by LC-MS/MS analysis; format: ADME, organism-based; settings: Wistar, in vivo, read-out: Vdss
Outline: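 Fasted male Wistar rats were dosed orally and intravenously, with water for injection as the vehicle for both routes, at dosing volumes of 10 mL/kg p.o. and 2 mL/kg i.v.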

[24] = Volume of distribution in Beagle dog at 1 mg/kg, iv by LC-MS/MS analysis; format: ADME, organism-based, Canis lupus familiaris; settings: in vivo
[25] = Metabolic stability in rat liver microsomes in presence of NADPH after 30 mins by LC-MS/MS analysis; format: ADME, Microsome; settings: read-out: Stability
Cytochrome P450 2C19 = Cytochrome P450 2C19 (Homo sapiens, UniProt P33261); test: Inhibition of CYP2C19 (unknown origin); format: ADME
[26] = Toxicity in dog assessed as effect on body temperature at 10 to 25 mg/kg, po; format: organism-based, Canis lupus familiaris; settings: in vivo; outline: as §3
[27] = Mutagenicity in Salmonella typhimurium TA98 in presence of metabolic activation by Ames test; format: toxicity; settings: salmonella enterica subsp. enterica serovar typhimurium
CHO-K1 [28] = test: Induction of phospholipidosis in CHOK1 cells up to 300 uM incubated for 24 hrs by fluorescent-labeled phospholipid probe NBD-PE based fluorescence assay; format: cell-based, Cricetulus griseus; settings: chinese hamster, cho-k1, 24 h
Cytochrome P450 2E1 = Cytochrome P450 2E1 (Homo sapiens, UniProt P05181); test: Inhibition of CYP2E1 (unknown origin); format: ADME
Cytochrome P450 2A6 = target: T1, Cytochrome P450 2A6 (Homo sapiens, UniProt P11509); test: Inhibition of CYP2A6 (unknown origin); format: ADME
T1 sequence (P11509 whole entry): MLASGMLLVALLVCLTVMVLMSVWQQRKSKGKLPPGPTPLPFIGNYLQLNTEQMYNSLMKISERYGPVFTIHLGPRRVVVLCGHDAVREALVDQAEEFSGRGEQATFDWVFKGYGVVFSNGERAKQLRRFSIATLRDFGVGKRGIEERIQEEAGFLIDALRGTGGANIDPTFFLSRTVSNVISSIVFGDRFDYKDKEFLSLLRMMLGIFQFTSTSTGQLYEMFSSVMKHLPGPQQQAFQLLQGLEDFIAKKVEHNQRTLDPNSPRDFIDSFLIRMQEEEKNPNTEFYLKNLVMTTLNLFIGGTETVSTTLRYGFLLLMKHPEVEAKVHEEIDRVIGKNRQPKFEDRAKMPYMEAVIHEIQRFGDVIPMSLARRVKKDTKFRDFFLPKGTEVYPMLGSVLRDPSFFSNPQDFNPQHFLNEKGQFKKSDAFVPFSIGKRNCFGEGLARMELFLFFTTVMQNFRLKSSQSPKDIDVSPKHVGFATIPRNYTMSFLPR

[29] = Dissociation constant, pKa1 of the compound by potentiometric titration assay; format: physicochemical

Cytochrome P450 2C19, sequence (P33261 whole entry): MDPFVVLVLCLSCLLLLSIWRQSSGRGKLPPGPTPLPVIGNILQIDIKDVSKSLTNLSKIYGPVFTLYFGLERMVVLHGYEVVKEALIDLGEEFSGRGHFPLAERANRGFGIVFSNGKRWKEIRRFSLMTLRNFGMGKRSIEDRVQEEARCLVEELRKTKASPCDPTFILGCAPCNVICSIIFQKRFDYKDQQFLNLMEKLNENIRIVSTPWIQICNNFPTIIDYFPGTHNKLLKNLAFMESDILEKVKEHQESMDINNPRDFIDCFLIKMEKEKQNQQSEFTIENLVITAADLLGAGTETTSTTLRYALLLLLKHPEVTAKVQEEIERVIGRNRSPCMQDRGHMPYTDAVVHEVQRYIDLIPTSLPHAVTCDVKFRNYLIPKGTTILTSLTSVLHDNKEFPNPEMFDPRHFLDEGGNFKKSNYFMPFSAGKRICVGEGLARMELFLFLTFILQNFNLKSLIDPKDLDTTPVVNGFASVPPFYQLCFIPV
Cytochrome P450 2E1, sequence (P05181 whole entry): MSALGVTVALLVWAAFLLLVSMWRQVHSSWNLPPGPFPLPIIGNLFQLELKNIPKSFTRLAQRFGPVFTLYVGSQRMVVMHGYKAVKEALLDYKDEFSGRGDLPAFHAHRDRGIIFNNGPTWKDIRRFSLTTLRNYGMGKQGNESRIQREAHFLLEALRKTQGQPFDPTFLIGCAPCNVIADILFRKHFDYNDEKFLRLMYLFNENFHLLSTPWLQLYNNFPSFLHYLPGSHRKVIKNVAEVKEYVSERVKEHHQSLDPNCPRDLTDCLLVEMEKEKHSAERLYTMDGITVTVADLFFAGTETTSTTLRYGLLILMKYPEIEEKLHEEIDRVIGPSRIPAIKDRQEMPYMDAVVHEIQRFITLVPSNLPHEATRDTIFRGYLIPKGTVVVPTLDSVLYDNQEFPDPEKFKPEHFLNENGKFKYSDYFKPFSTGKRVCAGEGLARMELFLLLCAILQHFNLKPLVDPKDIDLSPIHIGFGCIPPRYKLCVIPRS
Cytochrome P450 2C9, sequence (P11712 whole entry): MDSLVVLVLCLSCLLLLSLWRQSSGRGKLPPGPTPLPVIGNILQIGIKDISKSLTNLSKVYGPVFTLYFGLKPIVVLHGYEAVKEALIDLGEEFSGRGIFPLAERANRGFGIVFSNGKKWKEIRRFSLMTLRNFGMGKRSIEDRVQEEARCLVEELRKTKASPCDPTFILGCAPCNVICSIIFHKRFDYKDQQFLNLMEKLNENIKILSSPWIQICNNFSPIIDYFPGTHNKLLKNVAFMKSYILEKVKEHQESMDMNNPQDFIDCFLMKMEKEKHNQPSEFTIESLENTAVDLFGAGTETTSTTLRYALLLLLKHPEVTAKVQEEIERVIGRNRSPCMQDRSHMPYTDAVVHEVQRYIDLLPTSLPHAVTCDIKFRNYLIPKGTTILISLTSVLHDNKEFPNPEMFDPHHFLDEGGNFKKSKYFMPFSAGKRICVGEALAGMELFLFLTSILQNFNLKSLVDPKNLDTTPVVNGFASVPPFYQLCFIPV

Question: With `Cl.Cl.O=C(CN1CCOCC1)Nc1ccc(OC2CCN(C3CCC3)CC2)cc1` as the compound, how does the clearance [1] read?
Answer: Its clearance is 36 mL/min/kg.

Question: And the fraction unbound at 1 µM [2]?
Answer: Its fraction unbound at 1 µM is 0.37.

Question: What about the AUC(0-t) at 24 h [3] of the same compound?
Answer: The AUC(0-t) at 24 h was 263 ng·h/mL.

Question: What about the IC50 (Cytochrome P450 2C9) of the same compound?
Answer: The IC50 was over 45 µM.

Question: What about the Activity [4] of the same compound?
Answer: Its Activity is “Non-Toxic”.

Question: What about the solubility [5] of the same compound?
Answer: The solubility was 730 mg/mL.

Question: And the Activity [6]?
Answer: Its Activity is “Non-Toxic”.

Question: What about the Activity [7] of the same compound?
Answer: The Activity was “Non-Toxic”.

Question: What about the Occ (Rattus norvegicus [8]) of the same compound?
Answer: Its Occ is 50%.

Question: And the Activity [9]?
Answer: The Activity was “Non-Toxic”.

Question: And the Activity [10]?
Answer: Its Activity is “Non-Toxic”.

Question: And the fraction unbound at 1 µM [11]?
Answer: Its fraction unbound at 1 µM is 0.7.

Question: And the Activity (CHO-K1 [12])?
Answer: Its Activity is “Non-Toxic”.

Question: What about the remaining at 0.5 h [13] of the same compound?
Answer: The remaining at 0.5 h was 37%.

Question: And the remaining at 0.5 h [14]?
Answer: The remaining at 0.5 h was 35%.

Question: What about the Activity (Rattus norvegicus [15]) of the same compound?
Answer: Its Activity is “Active”.

Question: And the Activity [16]?
Answer: Its Activity is “Non-Toxic”.

Question: What about the ED50 (Rattus norvegicus [17]) of the same compound?
Answer: Its ED50 is 0.24 mg/kg.

Question: And the ED80 (Rattus norvegicus [17])?
Answer: The ED80 was 3.05 mg/kg.

Question: What about the Occ (Rattus norvegicus [17]) of the same compound?
Answer: The Occ was “Dose-dependent effect”.

Question: What about the Activity [18] of the same compound?
Answer: The Activity was “Non-Toxic”.

Question: And the Activity [19]?
Answer: The Activity was “Non-Toxic”.

Question: What about the logP [20] of the same compound?
Answer: The logP was 2.2.

Question: What about the Activity (Rattus norvegicus [21]) of the same compound?
Answer: The Activity was “Non-Toxic”.

Question: What about the Activity (Bone marrow cell) of the same compound?
Answer: Its Activity is “Non-Toxic”.

Question: And the Activity [22]?
Answer: Its Activity is “Non-Toxic”.

Question: What about the Activity (PBL) of the same compound?
Answer: The Activity was “Non-Toxic”.

Question: What about the Vd [23] of the same compound?
Answer: The Vd was 5 L/kg.

Question: And the Vd [24]?
Answer: The Vd was 5.2 L/kg.

Question: What about the remaining at 0.5 h [25] of the same compound?
Answer: Its remaining at 0.5 h is 27%.

Question: And the IC50 (Cytochrome P450 2C19)?
Answer: The IC50 was over 45 µM.

Question: What about the Activity [26] of the same compound?
Answer: Its Activity is “Non-Toxic”.

Question: What about the Activity [27] of the same compound?
Answer: The Activity was “Non-Toxic”.

Question: What about the Activity (CHO-K1 [28]) of the same compound?
Answer: The Activity was “Non-Toxic”.

Question: And the IC50 (Cytochrome P450 2E1)?
Answer: The IC50 was over 10 µM.

Question: What about the IC50 (Cytochrome P450 2A6) of the same compound?
Answer: The IC50 was over 45 µM.

Question: And the pKa [29]?
Answer: The pKa was 8.5.
